Data: ChEMBL document CHEMBL2413028, “1-Hydroxypyrazole as a bioisostere of the acetic acid moiety in a series of aldose reductase inhibitors” (Bioorg Med Chem, 2013)

What was measured:
[1] = molecular target: Aldo-keto reductase family 1 member B1 (Rattus norvegicus, UniProt P07943); assay: Inhibition of partially purified Fischer-344 rat lens ALR2 using D,L-glyceraldehyde as substrate assessed as NADPH consumption by spectrophotometry; set-up: species or system Lens of camera-type eye
In short: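 Supernatant brought to 40% ammonium sulfate saturation and spun again; supernatant used directly or kept ≤24 h at −80 °C. Compounds dissolved in 0.2 M NaHCO3. Substrate D,L-glyceraldehyde at 30 °C; NADPH loss at 340 nm. Five concentrations, triplicate; IC50 by least-squares fit of linear log(dose)–response region.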

[2] = molecular target: Aldo-keto reductase family 1 member A1 (Rattus norvegicus, UniProt P51635); assay: Inhibition of partially purified Fischer-344 rat kidney ALR1 using D,L-glycuronate as substrate assessed as NADPH consumption by spectrophotometry
In short: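 Kidneys from Fischer-344 rats of both sexes homogenized in 3 vol 10 mM sodium phosphate buffer; 10,000g supernatant taken through ammonium sulfate fractions at 40%, 50% and 75% saturation. Last pellet redissolved in 10 mM sodium phosphate pH 7.2 with 2.0 mM EDTA and 2.0 mM β-mercaptoethanol, DEAE-treated, stored at −80 °C. Substrate D-glycuronate at 37 °C. NADPH loss read at 340 nm. Five concentrations, triplicate; IC50 by least squares on linear part of log(dose)–response.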

Rattus norvegicus = species on record: Rattus norvegicus; assay: Selectivity index, ratio of IC50 for partially purified Fischer-344 rat kidney ALR1 to IC50 for partially purified Fischer-344 rat lens ALR2; conditions: Lens of camera-type eye

Chain of Aldo-keto reductase family 1 member A1 (P51635 whole entry, looked up): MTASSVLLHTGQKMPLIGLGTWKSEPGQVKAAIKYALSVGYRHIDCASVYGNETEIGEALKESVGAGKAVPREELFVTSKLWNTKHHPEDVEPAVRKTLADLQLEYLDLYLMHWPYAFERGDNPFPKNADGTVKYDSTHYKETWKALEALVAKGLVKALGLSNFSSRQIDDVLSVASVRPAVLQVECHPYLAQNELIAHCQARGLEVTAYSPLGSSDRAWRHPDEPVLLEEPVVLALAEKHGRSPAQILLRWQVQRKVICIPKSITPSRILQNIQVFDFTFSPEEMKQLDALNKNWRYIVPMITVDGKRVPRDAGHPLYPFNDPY

Row | IC50 [1] [µM] | IC50 [2] [µM] | SMILES | Ratio IC50 (Rattus norvegicus)
1 | 0.344 | 52.5 | O=C(O)Cn1ccc(C(=O)c2ccc(-c3ccccc3)cc2)c1 | 153
2 | 13.5 | > 100 | O=C(c1ccccc1)c1cccn1-c1cnn(O)c1 | > 7.41
3 | 15.1 | > 100 | COc1ccc(C(=O)c2cccn2-c2cnn(O)c2)cc1 | > 6.67
4 | 9.81 | > 100 | O=C(c1ccc(-c2ccccc2)cc1)c1cccn1-c1cnn(O)c1 | > 10.2
5 | – | > 100 | O=C(O)Cn1ccc(C(=O)c2ccccc2)c1 | > 50.8
6 | 4.57 | > 100 | COc1ccc(C(=O)c2cccn2CC(=O)O)cc1 | > 21.9
7 | 0.698 | 62.1 | O=C(c1ccc(-c2ccccc2)cc1)c1ccn(-c2cnn(O)c2)c1 | 88.9
8 | 1.6 | > 100 | COc1ccc(C(=O)c2ccn(CC(=O)O)c2)cc1 | > 62.4
9 | 22 | > 100 | O=C(O)Cn1cccc1C(=O)c1ccccc1 | > 4.54
10 | 7 | > 100 | O=C(O)Cn1cccc1C(=O)c1ccc(-c2ccccc2)cc1 | > 14.3
11 | 0.708 | 10.8 | COc1ccc(C(=O)c2ccn(-c3cnn(O)c3)c2)cc1 | 11.2
12 | 1.14 | 10.8 | O=C(c1ccccc1)c1ccn(-c2cnn(O)c2)c1 | 9.46
